Measurements gathered from unrelated publications.
Compare with care: the assays were run in different laboratories.
Target: MAP kinase-interacting serine/threonine-protein kinase 2 (MKNK2, Homo sapiens, UniProt Q9HBH9)

CN(c1nccc(-c2cnn3ncccc23)n1)C1CC1 — remaining binding (binding; 1 µM): 77%
O=C(c1ccc(Nc2ncc(Cl)c(-c3ccc(Cl)s3)n2)cc1)N1CCC(N2CCCC2)CC1 — remaining binding (binding; competition with immobilised ligand; 1 µM): 4.2%
CN(C(=O)c1ccccc1)c1cc(N(C)c2ccc3c(c2)CCc2ccc(C(=O)NCCN4CCOCC4)cc2C3=O)ccc1F — remaining binding (cell-free assay; competition with immobilised ligand; 1 µM): 100%
CN(C)c1nccc(-c2cnn3ncccc23)n1 — remaining binding (binding; 1 µM): 28%
N#Cc1ccccc1CSc1nnc2c(n1)[nH]c1ccccc12 — remaining binding (binding; competition with immobilised ligand; 10 µM): 95%
CNCc1ccccc1-c1csc([C@H](C)Nc2nc(C)nc3cc(OC)c(OC)cc23)c1 — remaining binding (cell-free assay; competition with immobilised ligand; 1 µM): 71%
FC(F)(F)Oc1cccc(-c2cnc3ccc(-c4ccncc4)nn23)c1 — remaining binding (cell-free assay; competition with immobilised ligand; 5 µM): 21%
N[C@H]1CCN(c2nccc(-c3cnn4ncccc34)n2)C1 — remaining binding (binding; 1 µM): 21%
CO[C@@H](C)c1c(Nc2ccc([C@H](N(C)C(=O)C3CCS(=O)(=O)CC3)C(F)(F)F)cc2)cnc2cc(Cl)nn12 — remaining binding (cell-free assay; competition with immobilised ligand; 1 µM): 100%
CN(CCCC(F)(F)F)c1nccc(-c2cnn3ncccc23)n1 — remaining binding (binding; 1 µM): 35%
CCCOc1ccc([C@H]2[C@H](C(=O)O)[C@@H](c3ccc4c(c3)OCO4)CN2CC(=O)Nc2c(CC)cccc2CC)cc1 — remaining binding (cell-free assay; competition with immobilised ligand; 1 µM): 74%
O=C(NCC1CCOCC1)c1n[nH]cc1NC(=O)c1c(F)cccc1F — remaining binding (binding; competition with immobilised ligand; 1 µM): 100%
CCC(=O)N[C@@H]1CC[C@H](C(=O)N(C)c2ccc(-c3nc4ccccc4o3)cc2)C1 — remaining binding (cell-free assay; competition with immobilised ligand; 1 µM): 100%
COc1cnc(Nc2cccc(S(N)(=O)=O)c2)nc1N1CCN(c2ccccc2)CC1 — remaining binding (binding; competition with immobilised ligand; 1 µM): 59%
FC(F)(F)c1ccc2c(c1)nc(-c1cccnc1)n2C1CC1 — remaining binding (cell-free assay; competition with immobilised ligand; 1 µM): 100%
O=C(c1ccc(Nc2ncc(Cl)c(-c3cc4ccccc4s3)n2)cc1)N1CCC(N2CCCC2)CC1 — remaining binding (binding; competition with immobilised ligand; 1 µM): 6.9%
C[C@@H]1CN(c2ccc3ncc(-c4ccc5[nH]nc(C6CC6)c5c4)n3n2)C[C@H](C)O1 — remaining binding (binding; competition with immobilised ligand; 50 nM): 75%
CN(c1ccnc(CNc2nc(Nc3ccc4c(c3)CC(=O)N4)ncc2C(F)(F)F)n1)S(C)(=O)=O — remaining binding (cell-free assay; competition with immobilised ligand; 1 µM): 91%
O=C(NCCCN1CCOCC1)c1ccc(Nc2ncc(Cl)c(-c3ccc(Cl)s3)n2)cc1 — remaining binding (binding; competition with immobilised ligand; 1 µM): 55%
COc1cnc(Nc2cccc(S(N)(=O)=O)c2)nc1N1CCN(c2ccccc2)C(=O)C1 — remaining binding (binding; competition with immobilised ligand; 1 µM): 59%
Cn1nc(C(F)(F)F)cc1-c1cnc(N2CCc3cc(S(=O)(=O)Nc4c(F)cc(Cl)cc4F)cc(N4CCCC4=O)c32)nc1 — remaining binding (cell-free assay; competition with immobilised ligand; 1 µM): 94%
Cc1cnn2ncc(-c3ccnc(N(C)C)n3)c2c1 — remaining binding (binding; 1 µM): 49%
CCN1CCN(Cc2ccc(C(=O)Nc3ccc(C)c(Oc4ccc5c(c4)CC(=O)N5)c3)cc2C(F)(F)F)CC1 — remaining binding (binding; competition with immobilised ligand; 1 µM): 95%
C[C@@H]1CCN(c2nccc(-c3cnn4ncccc34)n2)C1 — remaining binding (binding; 1 µM): 11%
COc1cc(C(=O)N2CCC(N3CCN(C)CC3)CC2)ccc1Nc1ncc2c(n1)N(C)c1ccccc1C(=O)N2C — remaining binding (binding; competition with immobilised ligand; 10 µM): 1.2%
CC(C)(C)c1ccc(-c2nc(CBr)nn2-c2cccc(O)c2)cc1 — remaining binding (cell-free assay; competition with immobilised ligand; 10 µM): 62%
